In data set [1] the target is Elastase (Pseudomonas aeruginosa (strain ATCC 15692 / PAO1 / 1C / PRS 101 / LMG12228)) (UniProt P14756). Put plainly: Inhibition of Pseudomonas aeruginosa PAO1 GFP-fused quorum sensing lasB at 10 uM measured every 15 mins up to 12 hrs by GFP reporter gene assay relative to control. A digest of the protocol:
(§1)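 GFP reporter strains of P. aeruginosa PAO1 (lasB-, rhlA- or pqsA-promoter fused to unstable gfp(ASV)) grown overnight in LB at 37 °C, 200 rpm, 18 h, then diluted 1:100. Culture mixed 1:1 with compound diluted in LB from 10 mM DMSO stock (0.1% DMSO final). Fluorescence (ex 485/em 528 nm) read every 15 min at 37 °C for ≥12 h.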
On the technique in general: Reporter assays use an easily measured gene product as a stand-in for the process of interest.

Data set [2] concerns Pseudomonas aeruginosa PAO1. Description: Inhibition of Pseudomonas aeruginosa PAO1 GFP-fused quorum sensing rhlA at 10 uM measured every 15 mins up to 12 hrs by GFP reporter gene assay relative to control. The procedure, abridged:
as §1

Data set [3] concerns the target T1, Anthranilate--CoA ligase (Pseudomonas aeruginosa (strain ATCC 15692 / DSM 22644 / CIP 104116 /JCM 14847 / LMG 12228 / 1C / PRS 101 / PAO1)) (UniProt Q9I4X3).
T1 sequence (whole entry): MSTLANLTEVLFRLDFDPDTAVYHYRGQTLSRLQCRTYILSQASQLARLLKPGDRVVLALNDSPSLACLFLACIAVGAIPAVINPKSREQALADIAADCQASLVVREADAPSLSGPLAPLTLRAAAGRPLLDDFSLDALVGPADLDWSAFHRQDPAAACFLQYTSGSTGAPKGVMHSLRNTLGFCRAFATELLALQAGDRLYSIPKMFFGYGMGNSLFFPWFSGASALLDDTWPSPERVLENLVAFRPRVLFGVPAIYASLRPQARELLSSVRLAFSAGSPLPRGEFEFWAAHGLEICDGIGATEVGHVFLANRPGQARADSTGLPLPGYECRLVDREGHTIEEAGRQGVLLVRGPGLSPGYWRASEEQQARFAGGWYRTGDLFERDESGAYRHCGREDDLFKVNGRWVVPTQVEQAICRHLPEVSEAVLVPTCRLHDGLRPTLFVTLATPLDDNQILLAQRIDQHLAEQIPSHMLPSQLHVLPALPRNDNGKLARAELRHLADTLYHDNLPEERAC
Description: Inhibition of Pseudomonas aeruginosa PAO1 GFP-fused quorum sensing pqsA at 10 uM measured every 15 mins up to 12 hrs by GFP reporter gene assay relative to control. A digest of the protocol: as §1

Data set [4] deals with RAW264.7. Put plainly: Anti-inflammatory activity in mouse RAW264.7 cells assessed as inhibition of LPS-induced NO production at 10 uM preincubated for 2 hrs followed by LPS stimulation and measured after 48 hrs by Griess method relative to control. It is filed as functional. A digest of the protocol:
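RAW264.7 cells seeded at 5 × 10^4/well and cultured 18 h, then given 10 µM compound plus LPS 100 ng/mL for 48 h at 37 °C. Supernatant mixed 1:1 with Griess reagent (1% sulfanilamide, 0.1% naphthylethylenediamine in 5% phosphoric acid) for 10 min; nitrite read at OD540.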

Data set [5] can be described thus: Cytotoxicity against mouse RAW264.7 cells assessed as cell viability at 5 uM after 48 hrs by MTT assay relative to control. Format: cell-based. The settings on record: read-out: Activity. A digest of the protocol: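 MTT viability: RAW264.7 cells (4 × 10^4/well) in DMEM + 10% FBS exposed to compounds diluted in DMEM for 48 h. MTT 0.5 mg/mL added for 4 h in the dark, formazan dissolved in DMSO, read at 570 nm. Viability = treated/medium-only control × 100; three independent experiments.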
On the technique in general: Formazan colour is commonly taken as a measure of viable cells.

In data set [6] the test system is RAW264.7. Description: Anti-inflammatory activity in mouse RAW264.7 cells assessed as inhibition of LPS-induced TNF-alpha production by measuring TNF-alpha level at 10 uM preincubated for 2 hrs followed by LPS stimulation and measured after 6 hrs by ELISA (reference value: 11922 +/- 628.4 pg/ml). It is filed as functional. (In general: In an ELISA, binding on a coated surface is turned into a signal by an enzyme label.)

Data set [7] has as its system RAW264.7. Description: Anti-inflammatory activity in mouse RAW264.7 cells assessed as inhibition of LPS-induced TNF-alpha production by measuring TNF-alpha level at 10 uM preincubated for 2 hrs followed by LPS stimulation and measured after 12 hrs by ELISA (reference value: 21561.3 +/- 857 pg/ml). Format: functional.
Data set [8] concerns RAW264.7. Put plainly: Anti-inflammatory activity in mouse RAW264.7 cells assessed as inhibition of LPS-induced TNF-alpha production by measuring TNF-alpha level at 10 uM preincubated for 2 hrs followed by LPS stimulation and measured after 24 hrs by ELISA (reference value: 24216 +/- 498.7 pg/ml). Format: functional.
Data set [9] deals with RAW264.7. Put plainly: Anti-inflammatory activity in mouse RAW264.7 cells assessed as inhibition of LPS-induced IL-6 production by measuring […] level at 10 uM preincubated for 2 hrs followed by LPS stimulation and measured after 6 hrs by ELISA (reference value: 94.6 +/- 5.9 pg/ml). Format: functional.
For data set [10], the system named is RAW264.7. Description: Anti-inflammatory activity in mouse RAW264.7 cells assessed as inhibition of LPS-induced IL-6 production by measuring […] level at 10 uM preincubated for 2 hrs followed by LPS stimulation and measured after 12 hrs by ELISA (reference value: 175.2 +/- 10.2 pg/ml). Format: functional.
Data set [11] concerns RAW264.7. Description: Anti-inflammatory activity in mouse RAW264.7 cells assessed as inhibition of LPS-induced IL-6 production by measuring IL-6 level at 10 uM preincubated for 2 hrs followed by LPS stimulation and measured after 24 hrs by ELISA (reference value: 407.6 +/- 16.7 pg/ml).

Sequence of Elastase (Pseudomonas aeruginosa (strain ATCC 15692 / PAO1 / 1C / PRS 101 / LMG12228)) (P14756 198-498 limits assumed): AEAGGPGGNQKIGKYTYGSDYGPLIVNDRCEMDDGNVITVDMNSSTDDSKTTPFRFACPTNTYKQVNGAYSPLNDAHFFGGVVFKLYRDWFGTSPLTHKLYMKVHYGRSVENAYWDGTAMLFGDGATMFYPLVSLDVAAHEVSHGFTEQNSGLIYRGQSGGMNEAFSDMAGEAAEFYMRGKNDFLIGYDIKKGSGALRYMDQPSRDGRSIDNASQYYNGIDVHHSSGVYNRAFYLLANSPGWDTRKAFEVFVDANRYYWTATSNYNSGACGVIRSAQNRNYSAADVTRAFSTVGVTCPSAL

Regarding `O=C1C=C(Cc2ccc(NC(=O)c3cccs3)cc2)C(=C(Br)Br)O1`, the inhibition in data set [1] was 20%; in data set [2], 19.6%; in [3] it was 26.4%. Besides, the inhibition at 10 µM in [4] worked out at 39.9%.
With `Cc1ccc(CC(=O)Nc2ccc(CC3=CC(=O)OC3=CBr)cc2)cc1`, the results for the inhibition in data set [1], in data set [2] and in data set [3] were 19%, 18.2% and 29.8%, respectively. Also, the inhibition at 10 µM in [4] came to 29.4%.
For the compound `COc1ccc(CC(=O)Nc2ccc(CC3=CC(=O)OC3=C(Br)Br)cc2)cc1`, the inhibition in data set [1] came to 11.8%; in data set [2], 13.8%; in data set [3] it was 20.6%. In data set [4], the inhibition at 10 µM was 25.2%.
On to `O=C1C=C(Cc2ccc(NC(=O)c3cccs3)cc2)C(=CBr)O1`, for which the inhibition in data set [1] stood at 10.2%; in data set [2], 23.9%; in data set [3], 20.3%. In addition, the inhibition at 10 µM in data set [4] amounted to 54.2%.
The matching figures for `Cc1ccc(CC(=O)Nc2ccc(CC3=CC(=O)OC3=C(Br)Br)cc2)cc1`: 14.2%, 16.4%, 24.5% and 19%.
The matching figures for `O=C(CCc1ccccc1)Nc1ccc(CC2=CC(=O)OC2=CBr)cc1`: 14.9%, 15.2%, 20.6% and 64.8%.
The like results for `COc1ccc(CC(=O)Nc2ccc(CC3=CC(=O)OC3=CBr)cc2)cc1` were, in that order, 14.8%, 11.8%, 26.4% and 39.3%.
Turning to `O=C1C=C(Br)/C(=C/Br)O1`, the inhibition in [1] is 21.4%; in [2] it was 24%; in data set [3], 20.2%.
With `O=C(Cc1c(Cl)cccc1Cl)Nc1ccc(CC2=CC(=O)OC2=C(Br)Br)cc1`, the inhibition in data set [1] was found to be 19.1%; in data set [2], 19.2%; in data set [3], 19.3%. Further, in data set [4], the inhibition at 10 µM worked out at 53.5%.
As to `O=C(Nc1ccccc1)c1cc([N+](=O)[O-])ccc1Cl`, the viability at 48 h, 5 µM in data set [5] was 99.1%.
As for `COc1ccc2c(c1)c(CC(=O)O)c(C)n2C(=O)c1ccc(Cl)cc1` [INDOMETHACIN], in [4], the inhibition at 10 µM turned out to be 29.4%. The Activity in data set [6] came out at 10850 pg/mL; in data set [7], 19664 pg/mL; in data set [8], 20772 pg/mL; in data set [9] it was 59.6 pg/mL; in data set [10], 120.7 pg/mL; in [11], 286.6 pg/mL.
Regarding `O=C(Cc1ccc(Br)cc1)Nc1ccc(CC2=CC(=O)OC2=C(Br)Br)cc1`, the inhibition in data set [1] was determined as 10.4%; in data set [2], 20%; in data set [3], 27.9%. The inhibition at 10 µM in [4] was determined as 50.7%.
`O=C(CCc1ccccc1)Nc1ccc(CC2=CC(=O)OC2=C(Br)Br)cc1`: the inhibition worked out at 11% in data set [1], 19.5% in data set [2] and 22.9% in data set [3]. Also, the inhibition at 10 µM in [4] was found to be 48.1%.
For `O=C1C=C(Cc2ccc(NC(=O)c3ccccc3)cc2)C(=CBr)O1`, the inhibition in data set [1] came to 16.1%; in data set [2], 17.2%; in [3], 34.5%. For the same compound, the inhibition at 10 µM in data set [4] came out at 46.2%.
The like results for `O=C1C=C(Cc2ccc(NC(=O)c3ccco3)cc2)C(=CBr)O1` were, in that order, 17.3%, 13.6%, 20.4% and 59.9%.
`O=C(Cc1ccc(Br)cc1)Nc1ccc(CC2=CC(=O)OC2=CBr)cc1`: the inhibition in data set [1] is 24.9%; in [2], 17.2%; in data set [3], 40.8%. For the same compound, the inhibition at 10 µM in data set [4] is 64.9%.
The like results for `O=C(Cc1c(Cl)cccc1Cl)Nc1ccc(CC2=CC(=O)OC2=CBr)cc1` were, in that order, 16.9%, 15.2%, 17.6% and 66.6%.
On to `O=C(Cc1ccc(F)cc1)Nc1ccc(CC2=CC(=O)OC2=C(Br)Br)cc1`, for which the inhibition in [1] was found to be 9.49%; in data set [2] it was 15.9%; in data set [3], 20%. The inhibition at 10 µM in data set [4] was found to be 59.2%.
With `O=C(Cc1ccccc1)Nc1ccc(CC2=CC(=O)OC2=C(Br)Br)cc1`, the inhibition came to 19.2% in data set [1], 19.2% in data set [2] and 24.8% in [3]. Besides, in [4], the inhibition at 10 µM came to 44.1%.
With `O=C(/C=C/c1ccccc1)Nc1ccc(CC2=CC(=O)OC2=C(Br)Br)cc1`, the inhibition in data set [1] came to 9.48%; in [2], 18.1%; in [3], 16.2%. In data set [4], the inhibition at 10 µM is 54.4%.
For the compound `O=C1C=C(Cc2ccc(NC(=O)c3ccccc3)cc2)C(=C(Br)Br)O1`, the inhibition came out at 21.2% in data set [1], 20.2% in data set [2] and 28.2% in data set [3]. The inhibition at 10 µM in data set [4] was found to be 30.3%.
In the case of `COc1cc(CC(=O)Nc2ccc(CC3=CC(=O)OC3=C(Br)Br)cc2)cc(OC)c1OC`, the inhibition in [1] came to 9.79%; in data set [2] it was 7.66%; in data set [3], 19.5%. For the same compound, the inhibition at 10 µM in data set [4] is 21.2%.
As to `O=C1C=C(Cc2ccc(NC(=O)c3ccco3)cc2)C(=C(Br)Br)O1`, the values for the inhibition in data set [1], in data set [2] and in data set [3] were 22.9%, 23.6% and 34.6%, respectively. Further, the inhibition at 10 µM in [4] worked out at 44.5%.
The matching figures for `COc1ccc(/C=C/C(=O)Nc2ccc(CC3=CC(=O)OC3=C(Br)Br)cc2)cc1`: 5.03%, 12.9%, 21.9% and 44.3%.
Regarding `COc1cc(CC(=O)Nc2ccc(CC3=CC(=O)OC3=CBr)cc2)cc(OC)c1OC`, the inhibition in data set [1] came to 8.53%; in data set [2], 5.57%; in [3] it was 20.3%. In addition, the inhibition at 10 µM in [4] is 34.3%.
`COc1ccc(C=CC(=O)Nc2ccc(CC3=CC(=O)O/C3=C/Br)cc2)cc1`: the inhibition is 12.2% in data set [1], 10.6% in [2] and 24.3% in data set [3]. For the same compound, the inhibition at 10 µM in [4] stood at 61%.
The matching figures for `O=C(Cc1ccccc1)Nc1ccc(CC2=CC(=O)OC2=CBr)cc1`: 18%, 17.3%, 25.8% and 59.5%.

The inhibition is the drop in the measured response relative to a control, in per cent.

(Values after ChEMBL document CHEMBL4145447, “4-arylamidobenzyl substituted 5-bromomethylene-2(5H)-furanones for chronic bacterial infection” (Eur J Med Chem, 2018).)
